Here are results for 14 compounds from ChEMBL document CHEMBL1147868, “Synthesis of novel triazole derivatives as inhibitors of cytochrome P450 14alpha-demethylase (CYP51)” (2007).

Values after ≈ are worked out from the molar mass of the structure shown.

Common to all, as to format: functional
For assay [1], the system named is Trichophyton rubrum. Nature of the assay: Antifungal activity against Trichophyton rubrum after 7 days by microbroth dilution method. The note with it: 168 h. In short, it runs like this:
(§1)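 Clinical isolates supplied by a hospital were tested by NCCLS broth microdilution. Compounds were dissolved in DMSO, serially diluted in growth medium, inoculated and incubated at 35 C. Growth was read at 7 days for filamentous fungi. MIC80 was taken as the first well with about 80% less growth than the drug-free well.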
(In general: Dilution methods test growth across graded concentrations, often in twofold steps.)

The subject of assay [2] is Cryptococcus neoformans. Nature of the assay: Antifungal activity against Cryptococcus neoformans ATCC BLS108 after 72 hrs by micro-broth dilution method. In a few lines:
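This ATCC standard quality-control strain was tested in every assay by NCCLS microdilution. Test agents were dissolved in DMSO and serially diluted in growth medium. Cultures were incubated at 35 C and read at 72 h. MIC80 was the first well with approximately 80% reduced growth relative to the drug-free well.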

Assay [3] relates to Fonsecaea compacta. Nature of the assay: Antifungal activity against Fonsecaea compacta after 7 days by micro-broth dilution method. To be noted: 168 h. In short, it runs like this: as §1
The subject of assay [4] is Aspergillus fumigatus. Put plainly: Antifungal activity against Aspergillus fumigatus after 7 days by micro-broth dilution method. The note with it: 168 h. In short, it runs like this: as §1
In assay [5] the test system is Candida albicans. Nature of the assay: Antifungal activity against Candida albicans ATCC Y0109 after 24 hrs by micro-broth dilution method. In short, it runs like this: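 An ATCC standard quality-control strain was included in each run of an NCCLS micro-broth dilution assay. Compounds were dissolved in DMSO, serially diluted in growth medium and incubated at 35 C. Reading was at 24 h, and MIC80 was the first well showing roughly 80% growth reduction versus the drug-free control.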

Assay [6] concerns Candida parapsilosis. Put plainly: Antifungal activity against Candida parapsilosis ATCC 0306392 after 7 days by micro-broth dilution method. To be noted: Lodderomyces parapsilosis, ATCC 0306392, 168 h. In a few lines:
(§2)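 Micro-broth dilution followed NCCLS methods, using an ATCC standard quality-control strain for C. parapsilosis and a clinical isolate for C. tropicalis. Compounds were dissolved in DMSO, serially diluted in growth medium and incubated at 35 C. MIC80 was the first well with about 80% growth reduction compared with the drug-free well.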

The subject of assay [7] is Candida tropicalis. Nature of the assay: Antifungal activity against Candida tropicalis after 7 days by micro-broth dilution method. The note with it: 168 h. In short, it runs like this: as §2
Assay [8] deals with Microsporum. Put plainly: Antifungal activity against Microsporum gypseum after 7 days by micro-broth dilution method. To be noted: 168 h. In a few lines: as §1

For the compound `Nc1ccc(N2CCN(CC(O)(Cn3cncn3)c3ccc(F)cc3F)CC2)c(F)c1` (configuration not stated), the MIC80 (as a rule, an inhibitory concentration at the 80% level, which refers to growth in some studies and to a panel of isolates in others) in assay [1] worked out at 0.25 µg/mL (≈ 0.578 µM); in assay [2] it was 0.0152 µg/mL (≈ 0.0351 µM); in assay [3] it was 0.25 µg/mL (≈ 0.578 µM); in assay [4] it was 4 µg/mL (≈ 9.25 µM); in assay [5] it was 0.25 µg/mL (≈ 0.578 µM); in assay [6] it was 0.25 µg/mL (≈ 0.578 µM). Moreover, the MIC80 turned out to be 4 µg/mL (≈ 9.25 µM) in assay [7] and 0.0625 µg/mL (≈ 0.145 µM) in assay [8].

On to `O=C(Nc1ccc(N2CCN(CC(O)(Cn3cncn3)c3ccc(F)cc3F)CC2)c(F)c1)c1ccccc1` (configuration not stated), for which the MIC80 worked out at 0.0152 µg/mL (≈ 0.0283 µM) in assay [1]; 0.0625 µg/mL (≈ 0.116 µM) in assay [2]; 0.25 µg/mL (≈ 0.466 µM) in assay [3]; 1 µg/mL (≈ 1.86 µM) in assay [4]; 0.0625 µg/mL (≈ 0.116 µM) in assay [5]; 0.0152 µg/mL (≈ 0.0283 µM) in assay [6]. Besides, the MIC80 in assay [7] amounted to 0.0039 µg/mL (≈ 0.00727 µM); in assay [8], 0.0152 µg/mL (≈ 0.0283 µM).

On to `O=C(Nc1ccc(N2CCN(CC(O)(Cn3cncn3)c3ccc(F)cc3F)CC2)c(F)c1)c1ccccc1F` (configuration not stated), for which the MIC80 is 0.0152 µg/mL (≈ 0.0274 µM) in assay [1]; 0.0152 µg/mL (≈ 0.0274 µM) in assay [2]; 0.0625 µg/mL (≈ 0.113 µM) in assay [3]; 4 µg/mL (≈ 7.21 µM) in assay [4]; 0.0152 µg/mL (≈ 0.0274 µM) in assay [5]; below 0.0039 µg/mL in assay [6]. The MIC80 in assay [7] was determined as 0.0152 µg/mL (≈ 0.0274 µM); in assay [8], 0.0625 µg/mL (≈ 0.113 µM).

For the compound `O=C(Nc1ccc(N2CCN(CC(O)(Cn3cncn3)c3ccc(F)cc3F)CC2)c(F)c1)c1ccc(F)cc1` (configuration not stated), the MIC80 in assay [1] turned out to be 0.25 µg/mL (≈ 0.451 µM); in assay [2] it was 0.0152 µg/mL (≈ 0.0274 µM); in assay [3], 0.0625 µg/mL (≈ 0.113 µM); in assay [4] it was 1 µg/mL (≈ 1.8 µM); in assay [5], 0.0152 µg/mL (≈ 0.0274 µM); in assay [6] it was 0.0039 µg/mL (≈ 0.00703 µM). In addition, the MIC80 in assay [7] and in assay [8] was 0.0152 µg/mL (≈ 0.0274 µM) each time.

For the compound `O=C(Nc1ccc(N2CCN(CC(O)(Cn3cncn3)c3ccc(F)cc3F)CC2)c(F)c1)c1ccccc1Cl` (configuration not stated), the MIC80 in assay [1] is 0.0152 µg/mL (≈ 0.0266 µM); in assay [2], 0.25 µg/mL (≈ 0.438 µM); in assay [3] it was 0.0625 µg/mL (≈ 0.109 µM); in assay [4], 1 µg/mL (≈ 1.75 µM); in assay [5], 0.0152 µg/mL (≈ 0.0266 µM); in assay [6], 0.0152 µg/mL (≈ 0.0266 µM). Further, the MIC80 in assay [7] and in assay [8] was 0.0152 µg/mL (≈ 0.0266 µM) each time.

Regarding `O=C(Nc1ccc(N2CCN(CC(O)(Cn3cncn3)c3ccc(F)cc3F)CC2)c(F)c1)c1cccc(Cl)c1` (configuration not stated), the MIC80 amounted to 0.0625 µg/mL (≈ 0.109 µM) in assay [1]; 0.25 µg/mL (≈ 0.438 µM) in assay [2]; 0.25 µg/mL (≈ 0.438 µM) in assay [3]; 4 µg/mL (≈ 7.01 µM) in assay [4]; 0.25 µg/mL (≈ 0.438 µM) in assay [5]; 0.0152 µg/mL (≈ 0.0266 µM) in assay [6]. In addition, the MIC80 in assay [7] and in assay [8] was 0.0625 µg/mL (≈ 0.109 µM) in each case.

For `O=C(Nc1ccc(N2CCN(CC(O)(Cn3cncn3)c3ccc(F)cc3F)CC2)c(F)c1)c1ccc(Cl)cc1` (configuration not stated), the MIC80 in assay [1] came to 0.0625 µg/mL (≈ 0.109 µM); in assay [2], 0.25 µg/mL (≈ 0.438 µM); in assay [3], 0.0625 µg/mL (≈ 0.109 µM); in assay [4] it was 0.25 µg/mL (≈ 0.438 µM); in assay [5], 0.0625 µg/mL (≈ 0.109 µM); in assay [6], 0.0152 µg/mL (≈ 0.0266 µM). Moreover, the MIC80 in assay [7] came to 0.0152 µg/mL (≈ 0.0266 µM); in assay [8], 0.25 µg/mL (≈ 0.438 µM).

As for `O=C(Nc1ccc(N2CCN(CC(O)(Cn3cncn3)c3ccc(F)cc3F)CC2)c(F)c1)c1ccc(Cl)cc1Cl` (configuration not stated), the MIC80 worked out at 0.0625 µg/mL (≈ 0.103 µM) in assay [1]; 0.0625 µg/mL (≈ 0.103 µM) in assay [2]; 0.25 µg/mL (≈ 0.413 µM) in assay [3]; 0.25 µg/mL (≈ 0.413 µM) in assay [4]; 0.25 µg/mL (≈ 0.413 µM) in assay [5]; 0.0152 µg/mL (≈ 0.0251 µM) in assay [6]. Besides, the MIC80 in assay [7] came out at 0.0625 µg/mL (≈ 0.103 µM); in assay [8], 0.0039 µg/mL (≈ 0.00644 µM).

Regarding `O=C(Nc1ccc(N2CCN(CC(O)(Cn3cncn3)c3ccc(F)cc3F)CC2)c(F)c1)c1ccccc1Br` (configuration not stated), the MIC80 in assay [1] came out at 0.0039 µg/mL (≈ 0.00634 µM); in assay [2] it was 0.0625 µg/mL (≈ 0.102 µM); in assay [3], 0.25 µg/mL (≈ 0.406 µM); in assay [4], 1 µg/mL (≈ 1.62 µM); in assay [5], 0.0625 µg/mL (≈ 0.102 µM); in assay [6], 0.0152 µg/mL (≈ 0.0247 µM). Besides, the values for the MIC80 in assay [7] and in assay [8] were 0.0152 µg/mL (≈ 0.0247 µM) and 0.0625 µg/mL (≈ 0.102 µM), respectively.

Take `C[C@@H]1[C@H](O)[C@@H](C)/C=C/C=C/C=C/C=C/C=C/C=C/C=C/[C@H](O[C@@H]2O[C@H](C)[C@@H](O)[C@H](N)[C@@H]2O)C[C@@H]2O[C@](O)(C[C@@H](O)C[C@@H](O)[C@H](O)CC[C@@H](O)C[C@@H](O)CC(=O)O[C@H]1C)C[C@H](O)[C@H]2C(=O)O` [AMPHOTERICIN B]: the MIC80 stood at 1 µg/mL (≈ 1.08 µM) in assay [1]; 1 µg/mL (≈ 1.08 µM) in assay [2]; 16 µg/mL (≈ 17.3 µM) in assay [3]; 4 µg/mL (≈ 4.33 µM) in assay [4]; 1 µg/mL (≈ 1.08 µM) in assay [5]; 0.0152 µg/mL (≈ 0.0164 µM) in assay [6]. Moreover, the MIC80 in assay [7] was 0.0625 µg/mL (≈ 0.0676 µM); in assay [8] it was 0.0039 µg/mL (≈ 0.00422 µM).

On to `OC(Cn1cncn1)(Cn1cncn1)c1ccc(F)cc1F` [FLUCONAZOLE], for which the MIC80 was 0.25 µg/mL (≈ 0.816 µM) in assay [1]; 1 µg/mL (≈ 3.27 µM) in assay [2]; 16 µg/mL (≈ 52.2 µM) in assay [3]; 64 µg/mL (≈ 209 µM) in assay [4]; 4 µg/mL (≈ 13.1 µM) in assay [5]; 1 µg/mL (≈ 3.27 µM) in assay [6]. In addition, the MIC80 turned out to be 1 µg/mL (≈ 3.27 µM) in assay [7] and 0.25 µg/mL (≈ 0.816 µM) in assay [8].

Consider `CCC(C)n1ncn(-c2ccc(N3CCN(c4ccc(OCC5COC(Cn6cncn6)(c6ccc(Cl)cc6Cl)O5)cc4)CC3)cc2)c1=O` (configuration not stated) [ITRACONAZOLE], for which the MIC80 in assay [1] turned out to be 0.0152 µg/mL (≈ 0.0215 µM); in assay [2] it was 1 µg/mL (≈ 1.42 µM); in assay [3], 0.25 µg/mL (≈ 0.354 µM); in assay [4] it was 1 µg/mL (≈ 1.42 µM); in assay [5], 1 µg/mL (≈ 1.42 µM); in assay [6] it was 0.25 µg/mL (≈ 0.354 µM). The MIC80 in assay [7] worked out at 0.25 µg/mL (≈ 0.354 µM); in assay [8] it was 0.0152 µg/mL (≈ 0.0215 µM).

As for `CC(=O)N1CCN(c2ccc(OC[C@H]3CO[C@](Cn4ccnc4)(c4ccc(Cl)cc4Cl)O3)cc2)CC1` [KETOCONAZOLE], the MIC80 worked out at 0.0625 µg/mL (≈ 0.118 µM) in assay [1]; 0.0625 µg/mL (≈ 0.118 µM) in assay [2]; 0.0625 µg/mL (≈ 0.118 µM) in assay [3]; 1 µg/mL (≈ 1.88 µM) in assay [4]; 0.0625 µg/mL (≈ 0.118 µM) in assay [5]; 0.0625 µg/mL (≈ 0.118 µM) in assay [6]. Further, the MIC80 worked out at 0.0625 µg/mL (≈ 0.118 µM) in assay [7] and 0.0039 µg/mL (≈ 0.00734 µM) in assay [8].

As for `C[C@@H](c1ncncc1F)[C@](O)(Cn1cncn1)c1ccc(F)cc1F` [VORICONAZOLE], the MIC80 in assay [1] is 0.0039 µg/mL (≈ 0.0112 µM); in assay [2] it was 0.0152 µg/mL (≈ 0.0435 µM); in assay [3], 0.0152 µg/mL (≈ 0.0435 µM); in assay [4], above 64 µg/mL; in assay [5] it was 0.0152 µg/mL (≈ 0.0435 µM); in assay [6], 1 µg/mL (≈ 2.86 µM). Moreover, the MIC80 in assay [7] is 0.25 µg/mL (≈ 0.716 µM); in assay [8], 0.0039 µg/mL (≈ 0.0112 µM).
